“Also recorded” adds a separate entry of the source. One block for each molecule: values may come before it.
How the values were obtained:
[1] = target: T1, human TG2 (Homo sapiens, UniProt P21980); details: nucleophilic substrate; cited from earlier work
T1 sequence (P21980 1-687): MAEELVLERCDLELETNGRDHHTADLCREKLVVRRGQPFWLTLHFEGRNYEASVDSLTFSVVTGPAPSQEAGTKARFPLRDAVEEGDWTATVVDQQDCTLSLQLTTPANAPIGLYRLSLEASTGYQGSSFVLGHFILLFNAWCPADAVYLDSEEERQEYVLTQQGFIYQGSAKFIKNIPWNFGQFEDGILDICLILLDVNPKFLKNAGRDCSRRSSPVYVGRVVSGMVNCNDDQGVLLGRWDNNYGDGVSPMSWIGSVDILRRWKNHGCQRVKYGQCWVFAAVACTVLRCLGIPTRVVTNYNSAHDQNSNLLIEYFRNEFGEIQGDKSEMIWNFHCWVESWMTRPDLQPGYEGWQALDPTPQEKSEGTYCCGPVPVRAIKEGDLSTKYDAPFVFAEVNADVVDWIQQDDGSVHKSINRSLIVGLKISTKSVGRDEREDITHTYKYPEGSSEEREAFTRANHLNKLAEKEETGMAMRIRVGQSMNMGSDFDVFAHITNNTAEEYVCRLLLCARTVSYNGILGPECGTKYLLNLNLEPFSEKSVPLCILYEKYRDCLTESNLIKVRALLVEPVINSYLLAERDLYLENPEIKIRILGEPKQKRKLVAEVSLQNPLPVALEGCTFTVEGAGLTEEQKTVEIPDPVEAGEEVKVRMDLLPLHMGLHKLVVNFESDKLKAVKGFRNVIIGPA

[2] = system: wild-type MEFs; experiment: Labeling of wild-type MEFs by TG2 activity probes; type: cell-based, mouse; details: for labeling/staining pattern: 1 μM HB230 (3 h) with 10 μM TRX, 5BP at 100 μM
Summary of the method: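 MEFs were grown in DMEM and seeded on glass-bottom plates for 3 days. TG2-knockout controls were E14.5 MEFs immortalised with SV40 large T. Media were replaced, then probe was added with recombinant human TRX for the whole 3 h treatment. Cells were washed in HBSS, fixed in 2% PFA for 10 min at RT, and stained with DAPI. Imaging was confocal with a 63x oil objective; probe was read on the 647 nm channel.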

[3] = system: clathrin mediated endocytosis / LRP-1 in NRK cells; experiment: Inhibition of clathrin/LRP-1 mediated endocytosis of 33mer and α2M in NRK cells; type: cell-based, rat; details: for inhibition of large endocytic puncta (33mer + α2M): 12.5 mM MβCD, 20 μM Dyno-4a, 25 μM Pitstop
Summary of the method: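 Clathrin-endocytosis inhibitors used on NRK cells: MβCD 12.5 mM, Dyno-4a 20 μM, Pitstop 25 μM; Pitstop added 30 min before the other treatments. Then labelled α2M and Cy5-33mer for 1.5 h, HBSS washes, 2% PFA fix, DAPI, confocal for large double-labelled puncta.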

[4] = system: 9022 cells (HLA-DQ2 homozygous B-cell line); experiment: Cell surface presentation by HLA-DQ2 expressing 9022 B cells; type: cell-based, human; details: 20 min prior to α2M and 33mer
Summary of the method: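 EBV-immortalised HLA-DQ2-homozygous B cells in RPMI with 10% FBS and 1% PenStrep, pelleted, resuspended and left 20 min at 37 °C to adhere on poly-L-lysine-coated glass. Cy5-33mer, α2M and 100 nM recombinant human TG2 (E. coli, His6) added for 2.5 h. Anti-HLA-DQ2 (1:50) then Alexa 488 secondary, each 20 min on ice, fixed, DAPI, confocal. Cells with surface HLA-DQ2/Cy5 overlay scored; 2-4 frames of 3-6 replicates.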

[5] = system: NRK cells; experiment: Endocytosis of fluorescent α2M in NRK cells with TG2 inhibitors or substrates; type: cell-based, rat
Summary of the method: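 Rat NRK cells kept in DMEM, split 1:4 to 1:10 every 2-4 days, and imaged as adherent cultures. Small-molecule inhibitors go on 30 min ahead of other additions. Recombinant α2M is purified from culture supernatant by zinc-affinity chromatography and then SEC. After 1.5 h, cells are washed 3× in HBSS, fixed in 2% PFA/PBS for 10 min at RT, DAPI-stained, and imaged by confocal microscopy under low light.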

[6] = target: T1, human TG2; details: oxidant; without active site occupancy; cited from earlier work
[7] = target: T2, TG2 derivative lacking the C-terminal β-barrel domain (Homo sapiens, UniProt P21980); experiment: Kinetics of truncated TG2 lacking the C-terminal β-barrel domain; type: biochemical; details: pH 7.2, 25 °C, triplicate
T2 sequence (P21980 1-586): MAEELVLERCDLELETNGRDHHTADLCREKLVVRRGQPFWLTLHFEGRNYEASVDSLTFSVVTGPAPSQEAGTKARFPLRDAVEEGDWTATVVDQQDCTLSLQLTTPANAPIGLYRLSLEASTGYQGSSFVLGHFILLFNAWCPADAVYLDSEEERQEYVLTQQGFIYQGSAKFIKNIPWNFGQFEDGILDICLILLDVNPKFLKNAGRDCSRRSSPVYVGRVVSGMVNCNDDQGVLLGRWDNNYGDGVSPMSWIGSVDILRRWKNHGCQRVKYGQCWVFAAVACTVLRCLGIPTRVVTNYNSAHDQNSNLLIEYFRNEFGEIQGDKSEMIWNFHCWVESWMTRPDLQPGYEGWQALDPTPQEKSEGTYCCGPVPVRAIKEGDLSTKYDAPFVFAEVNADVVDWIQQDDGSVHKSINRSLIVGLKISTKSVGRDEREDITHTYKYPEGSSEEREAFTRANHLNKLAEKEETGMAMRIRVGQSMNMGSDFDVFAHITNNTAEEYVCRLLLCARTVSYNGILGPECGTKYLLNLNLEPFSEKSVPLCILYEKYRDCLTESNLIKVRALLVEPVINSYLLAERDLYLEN
Summary of the method: (§1)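 Truncated human TG2 constructs with N-terminal His tags (residues 1-586 lacking β2; residues 1-460 lacking β1 and β2) were expressed in Rosetta2 E. coli and purified by Ni, anion exchange and SEC. The assay was GDH-coupled: 200 mM MOPS pH 7.2, 5 mM CaCl2, 10 mM α-ketoglutarate, 18 U/mL GDH, 0.5 mM NADH and Ac-PQLPF-NH2. Reduced enzyme was at 1 μM final, ± Expi293F-expressed human α2M. NADH loss was read at 340 nm for 60 min at 25 °C. Rates came from linear slopes; triplicate.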

[8] = target: T1, human TG2; experiment: TG2 steady-state kinetics of substrates, wild-type TG2 ± α2M and vs pH; type: biochemical; details: for kcat: 200 mM MOPS pH 7.2, 5 mM CaCl2, 25 °C, 1 μM TG2, triplicate
Summary of the method: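 His6-tagged human TG2 from E. coli BL21(DE3) was purified by Ni-NTA and anion exchange, reduced, and desalted into PBS. It was assayed at 1 μM final, ± recombinant human α2M (Expi293F-expressed), with GDH/α-ketoglutarate/NADH coupling in 200 mM MOPS pH 7.2 with 5 mM CaCl2. Substrate was Ac-PQLPF-NH2 unless otherwise specified. Absorbance at 340 nm was followed for 60 min at 25 °C. Steady-state rates came from linear progress-curve slopes; triplicate.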

[9] = target: T3, TG2 derivative harboring the N-terminal and catalytic domains but lacking both β-barrel domains (Homo sapiens, UniProt P21980); experiment: Kinetics of truncated TG2 lacking both β-barrel domains; type: biochemical; details: pH 7.2, 25 °C, triplicate
T3 sequence (P21980 1-460): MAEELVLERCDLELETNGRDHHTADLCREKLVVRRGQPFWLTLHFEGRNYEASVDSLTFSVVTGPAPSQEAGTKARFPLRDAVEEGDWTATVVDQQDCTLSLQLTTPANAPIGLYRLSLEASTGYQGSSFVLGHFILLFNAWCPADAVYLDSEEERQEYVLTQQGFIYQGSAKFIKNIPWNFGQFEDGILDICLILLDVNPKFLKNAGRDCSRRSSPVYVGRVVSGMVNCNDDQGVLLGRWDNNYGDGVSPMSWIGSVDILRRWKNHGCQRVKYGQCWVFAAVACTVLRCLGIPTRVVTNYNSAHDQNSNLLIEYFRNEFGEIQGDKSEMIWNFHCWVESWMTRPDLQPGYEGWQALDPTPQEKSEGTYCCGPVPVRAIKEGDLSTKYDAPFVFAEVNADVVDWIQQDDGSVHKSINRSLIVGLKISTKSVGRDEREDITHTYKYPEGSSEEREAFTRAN
Summary of the method: as §1

[10] = system: TG2-knockout BMM; experiment: Uptake by bone marrow derived macrophages from TG2-knockout mice; type: cell-based, mouse; details: triplicates
Summary of the method: (§2)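 Bone marrow from female C57BL6 or TG2-knockout mice, red cells removed, plated at 8x10^6 cells in RPMI/10% FBS with 20 ng/mL M-CSF. Fed on days 2 and 4, adherent cells harvested with 5 mM EDTA on day 5. Cy5-33mer uptake imaged by confocal; triplicates, mean ± SD.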

[11] = system: wild-type BMDCs; experiment: Uptake by BMDCs from wild-type mice; type: cell-based, mouse
Summary of the method: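 Bone marrow flushed from tibia and femur of female C57BL6 or TG2-knockout mice, red cells removed. Cells seeded at 2x10^6 per 10-cm dish in RPMI/10% FBS with 10 ng/mL GM-CSF, fed on days 3 and 6, suspension cells harvested day 8. Probed with HB230 or Cy5-33mer; confocal, DAPI counterstain.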

[12] = system: wild-type bone marrow derived macrophages (BMM); experiment: Uptake by bone marrow derived macrophages from wild-type mice; type: cell-based, mouse; details: ± α2M; triplicates
Summary of the method: as §2

Molecule: NCCCCCNC(=O)CCCC[C@@H]1SC[C@@H]2NC(=O)N[C@@H]21 [5-BP, 5-biotinamidopentylamine]
TG2 substrate activity in words [1]: relatively weak nucleophilic substrate | labeling/staining pattern [2]: label bound to extracellular matrix proteins (e.g., fibronectin) in a predictably fibrous pattern | labeling/staining pattern ([2]; listed as 5BP): fibrous incorporation pattern

Molecule: O=C(N/N=C/c1cc(O)c(O)cc1O)c1cc2ccccc2cc1O [Dyno-4a]
inhibition of large endocytic puncta (33mer + α2M) [3]: strong inhibition of α2M and peptide colocalization as large endocytic puncta; also recorded: abrogate the appearance of large puncta

Molecule: O=C1NC(=NS(=O)(=O)c2cccc3ccccc23)S/C1=C\c1ccc(Br)cc1 [Pitstop-2]
inhibition of large endocytic puncta (33mer + α2M) [3]: strong inhibition of α2M and peptide colocalization as large endocytic puncta | inhibition of large endocytic puncta (33mer + α2M) ([3]; listed as Pitstop): abrogate the appearance of large puncta | effect of Pitstop on cell surface 33mer [4]: dose-dependent reduction of cell-surface 33mer labeling

Molecule: NCCSSCCN [cystamine, reference compound]
effect on α2M internalization (large puncta) ([5]; fluorescent α2M 100 μg/mL, CK805 10 μM, cystamine 100 μM): unable to promote rapid internalization of fluorescent α2M; also recorded: do not yield the larger puncta at saturating concentrations | TG2 inactivation mechanism in words [6]: inactivates TG2 by promoting C370-C371 disulfide bond formation

kcat ([7]; absence of α2M): 0.15 ± 0.017 s⁻¹ | kcat ([7]; presence of α2M): 0.13 ± 0.017 s⁻¹ | kcat ([8]; absence of α2M): 0.583 ± 0.017 s⁻¹ | kcat ([8]; presence of α2M): 0.483 ± 0.017 s⁻¹ | kcat ([9]; absence of α2M): 0.12 ± 0.0033 s⁻¹ | kcat ([9]; presence of α2M): 0.12 ± 0.005 s⁻¹
Molecule: AC-PQLPF-NH2

Molecule: H-LQLQPFPQPQLPYPQPQLPYPQPQLPYPQPQPF-Rink resin [SulfoCy5-native-33mer]
uptake by TG2-knockout BMM [10]: do not internalize 33mer | uptake by wild-type BMDCs [11]: take up HB230 and 33mer | uptake by wild-type BMM [12]: robustly internalized the 33mer in the presence, but not absence, of α2M

Molecule: TG2: recombinant human transglutaminase 2
pH-dependence of TG2 catalytic activity ([8]; deamidation of Ac-PQLPF-NH2, pH 4.2-7.2, steady-state, triplicates): preserved upon acidification until at least pH 5

Molecule: fibronectin
endocytosis of fibronectin / effect on α2M puncta ([5]; 100 μg/mL fluorescent α2M, increasing exogenous fibronectin): dose-dependence increase in the abundance of large but not small puncta; also recorded: endocytosis of extracellular fibronectin via this pathway

Molecule: methyl-β-cyclodextrin [MβCD]
inhibition of large endocytic puncta (33mer + α2M) [3]: strong inhibition of α2M and peptide colocalization as large endocytic puncta; also recorded: abrogate the appearance of large puncta

B1: TRX: recombinant human thioredoxin (protein, UniProt P10599 2-105, looked up)
Thioredoxin: VKQIESKTAFQEALDAAGDKLVVVDFSATWCGPCKMIKPFFHSLSEKYSNVIFLEVDVDDCQDVASECEVKCMPTFQFFKKGQKVGEFSGANKEKLEATINELV
dependence of probe labeling on TRX ([2]; TRX added for duration of HB230 treatment): strongly dependent

B2: RAP: potent endogenous antagonist of α2M binding to LRP-1, receptor associated protein (protein, UniProt P30533 35-357, looked up)
Alpha-2-macroglobulin …: YSREKNQPKPSPKRESGEEFRMEKLNQLWEKAQRLHLPPVRLAELHADLKIQERDELAWKKLKLDGLDEDGEKEARLIRNLNVILAKYGLDGKKDARQVTSNSLSGTQEDGLDDPRLEKLWHKAKTSGKFSGEELDKLWREFLHHKEKVHEYNVLLETLSRTEEIHENVISPSDLSDIKGSVLHSRHTELKEKLRSINQGLDRLRRVSHQGYSTEAEFEEPRVIDLWDLAQSANLTDKELEAFREELKHFEAKIEKHNHYQKQLEIAHEKLRHAESVGDGERVSRSREKHALLEGRTKELGYTVKKHLQDLSGRISRARHNEL
inhibition of large 33mer-containing puncta by LRP-1 antagonist ([3]; RAP prior to Cy5-33mer and α2M): inhibits the formation of large 33mer-containing puncta; also recorded: fully ablated the formation of large puncta
